Results: ChEMBL document CHEMBL3997797 (J Med Chem, 2017)

Columns and labels:
Liver carboxylesterase 1 [1] = molecular target: T1, Liver carboxylesterase 1 (Homo sapiens, UniProt P23141); assay: Inhibition of human liver CES1 expressed in baculovirus infected sf9 cells using o-nitrophenyl acetate as substrate monitored at 15 secs interval for 5 mins
T1 sequence (P23141 whole entry): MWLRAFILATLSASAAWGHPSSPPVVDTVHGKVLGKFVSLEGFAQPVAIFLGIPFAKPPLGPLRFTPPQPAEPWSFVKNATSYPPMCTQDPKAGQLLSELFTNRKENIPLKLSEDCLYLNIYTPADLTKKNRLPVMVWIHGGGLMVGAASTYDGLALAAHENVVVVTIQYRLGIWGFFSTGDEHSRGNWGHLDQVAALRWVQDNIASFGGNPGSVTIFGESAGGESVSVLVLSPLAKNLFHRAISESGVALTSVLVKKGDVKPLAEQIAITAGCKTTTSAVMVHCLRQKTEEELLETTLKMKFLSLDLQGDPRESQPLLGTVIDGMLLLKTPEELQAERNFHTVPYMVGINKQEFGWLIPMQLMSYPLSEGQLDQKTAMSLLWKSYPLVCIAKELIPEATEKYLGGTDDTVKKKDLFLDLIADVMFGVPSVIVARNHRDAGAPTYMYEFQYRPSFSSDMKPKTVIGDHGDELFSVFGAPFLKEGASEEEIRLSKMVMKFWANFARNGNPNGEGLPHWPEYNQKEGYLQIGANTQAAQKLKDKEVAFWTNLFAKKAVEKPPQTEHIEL
Method in brief: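 Purified hCE1 secreted from baculovirus-infected Sf9 cells, isolated from serum-free medium by preparative isoelectric focusing and chromatography. o-NPA hydrolysis measured with at least 8 inhibitor concentrations, each point in quadruplicate. Fractional inhibition fitted to a general partial-inhibition model (α 0 to ∞, β 0 to 1). The best model was chosen by r2 and Akaike's information criterion, and Ki was calculated from that model.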

CES2 (cocaine esterase) [2] = molecular target: T2, CES2 (cocaine esterase) (Homo sapiens, UniProt O00748); assay: Inhibition of human intestinal CES2 expressed in baculovirus infected sf9 cells at 10 uM using o-nitrophenyl acetate as substrate monitored at 15 secs interval for 5 mins relative to control; conditions: probe o-nitrophenyl acetate
T2 sequence (O00748 whole entry): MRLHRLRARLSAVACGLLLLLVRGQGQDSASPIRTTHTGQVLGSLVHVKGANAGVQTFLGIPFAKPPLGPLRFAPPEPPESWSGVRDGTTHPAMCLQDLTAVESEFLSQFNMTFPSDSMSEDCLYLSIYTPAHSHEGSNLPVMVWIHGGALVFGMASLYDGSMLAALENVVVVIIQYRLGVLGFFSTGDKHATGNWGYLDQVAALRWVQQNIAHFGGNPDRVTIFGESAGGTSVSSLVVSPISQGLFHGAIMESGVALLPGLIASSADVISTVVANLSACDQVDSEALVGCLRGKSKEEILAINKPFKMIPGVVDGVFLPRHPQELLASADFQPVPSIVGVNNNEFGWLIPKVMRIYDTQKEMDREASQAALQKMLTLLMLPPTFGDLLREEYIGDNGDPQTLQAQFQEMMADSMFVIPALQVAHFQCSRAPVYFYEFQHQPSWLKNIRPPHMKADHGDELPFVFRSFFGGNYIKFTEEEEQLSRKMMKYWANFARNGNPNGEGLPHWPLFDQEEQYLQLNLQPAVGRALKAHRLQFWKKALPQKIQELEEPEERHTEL

[3] = molecular target: Acetylcholinesterase (Homo sapiens) (UniProt P22303); assay: Inhibition of human AChE at 10 uM using acetylthiocholine as substrate by spectrophotometric method relative to control
[4] = molecular target: T3, CES1 (liver carboxylesterase 1) (Homo sapiens, UniProt P23141); assay: Inhibition of human liver CES1 expressed in U373MG cells assessed as oseltamivir carboxylate formation at 5 uM using oseltamivir as substrate preincubated for 30 mins followed by compound washout and subsequent compound/substrate addition measured after 30 mins by UPLC-MS method relative to control; format: cell-based; set-up: scale not given: the % may be the effect or the level left; conditions: U373MG cells expressing human liver CES1, probe oseltamivir, read-out: Activity
T3 sequence (P23141 whole entry): T1 sequence (P23141 whole entry)
Method in brief: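 U373MG cells expressing hCE1 (1 x 10^5/well) attached overnight. They were pretreated 30 min with 5 µM inhibitor, then media was replaced with fresh media containing 20 µM oseltamivir plus 5 µM inhibitor for 30 min. Media was mixed with an equal volume of acetonitrile and metabolites were quantified by UPLC-MS. Run in duplicate with DMSO control.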

CES2 (cocaine esterase) [5] = molecular target: T2, CES2 (cocaine esterase); assay: Inhibition of human intestinal CES2 expressed in U373MG cells assessed as 7-ethyl-10-hydroxycamptothecin formation at 5 uM using irinotecan as substrate preincubated for 1 hr followed by substrate addition measured after 5 mins by HPLC method relative to control; format: cell-based; set-up: scale not given: the % may be the effect or the level left; conditions: U373MG cells expressing human intestinal CES2, probe irinotecan, read-out: Activity
Liver carboxylesterase 1 [6] = molecular target: T1, Liver carboxylesterase 1; assay: Inhibition of human liver CES1 expressed in baculovirus infected sf9 cells using oseltamivir as substrate
U373 MG [7] = assay: Cytotoxicity against human U373MG cells assessed as cell viability after 30 mins relative to control; format: cell-based; conditions: u-373mg atcc, 0.5 h
U373 MG [8] = assay: Growth inhibition of human U373MG cells after 72 hrs; format: cell-based, U-373MG ATCC
[9] = molecular target: T3, CES1 (liver carboxylesterase 1); assay: Inhibition of human liver CES1 expressed in baculovirus infected sf9 cells at 10 uM using o-nitrophenyl acetate as substrate monitored at 15 secs interval for 5 mins relative to control; conditions: probe o-nitrophenyl acetate
Method in brief: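 Purified secreted hCE1 from Sf9 culture medium, isolated by isoelectric focusing and chromatography. Inhibitor tested at a single concentration of 10 µM against o-NPA hydrolysis. Read-out is percent inhibition.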

Cocaine esterase = molecular target: T4, Cocaine esterase (Homo sapiens, UniProt O00748); assay: Inhibition of human intestinal CES2 expressed in baculovirus infected sf9 cells using o-nitrophenyl acetate as substrate monitored at 15 secs interval for 5 mins
T4 sequence (O00748 whole entry): T2 sequence (O00748 whole entry)

Homo sapiens = species: Homo sapiens; assay: Selectivity ratio of Ki for human intestinal CES2 to Ki for human liver CES1
[10] = Drug metabolism in DMSO/sodium phosphate buffer assessed as tautomerization at pH 3 to 11 by UV-spectroscopic method; format: physicochemical
Method in brief: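 UV absorbance spectra recorded in aqueous 20% DMSO:80% 200 mM sodium phosphate buffer across a range of pH values to follow tautomeric form.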

Chain of Acetylcholinesterase (Homo sapiens) (P22303 whole entry): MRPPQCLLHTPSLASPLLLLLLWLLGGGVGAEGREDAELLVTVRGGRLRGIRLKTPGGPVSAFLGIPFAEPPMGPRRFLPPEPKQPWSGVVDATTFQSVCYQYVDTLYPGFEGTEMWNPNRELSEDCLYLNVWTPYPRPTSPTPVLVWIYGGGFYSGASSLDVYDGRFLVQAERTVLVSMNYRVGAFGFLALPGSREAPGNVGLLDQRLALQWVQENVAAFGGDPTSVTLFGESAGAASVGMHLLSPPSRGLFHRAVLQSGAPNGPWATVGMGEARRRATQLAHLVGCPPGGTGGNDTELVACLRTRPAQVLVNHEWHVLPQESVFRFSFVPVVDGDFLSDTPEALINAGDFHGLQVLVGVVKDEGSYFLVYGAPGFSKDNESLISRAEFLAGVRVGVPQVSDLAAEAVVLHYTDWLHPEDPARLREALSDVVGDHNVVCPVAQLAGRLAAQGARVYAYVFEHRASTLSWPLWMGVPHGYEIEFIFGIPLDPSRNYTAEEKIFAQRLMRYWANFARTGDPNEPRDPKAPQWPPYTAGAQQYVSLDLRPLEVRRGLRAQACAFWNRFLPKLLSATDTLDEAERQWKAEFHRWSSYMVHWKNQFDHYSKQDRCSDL

SMILES	Ki (Liver carboxylesterase 1 [1])	inhibition at 5 min, 10 µM (CES2 (cocaine esterase) [2])	inhibition [3]	activity at 0.5 h, 5 µM [4]	activity at 5 min, 5 µM (CES2 (cocaine esterase) [5])	Ki (Liver carboxylesterase 1 [6])	Activity (U373 MG [7])	IC50 (U373 MG [8])	inhibition at 5 min, 10 µM [9]	Ki (Cocaine esterase)	Ratio Ki (Homo sapiens)	Drug metabolism [10]
Cc1ccc(N(C)C2=CC(=O)C(=O)c3ccccc32)cc1	11.1 nM	25%	3%	2%	93%	4.9 nM	100%	4600 nM				
O=C1C=C(Nc2ccc(F)cc2)c2ccccc2C1=O		14%	21%						40%			
O=C1C=C(Nc2ccc(Cl)cc2)c2ccccc2C1=O		22%	23%						33%			
CN(C1=CC(=O)C(=O)c2ccccc21)c1ccc(I)cc1	400 to 408 nM	83%	31%			148 nM				284 nM	4 to 11	
O=C1C=C(Oc2ccc(Cl)cc2)c2ccccc2C1=O	18.9 nM		31%	20%								
CN(C1=CC(=O)C(=O)c2ccccc21)c1ccc(F)cc1	163 nM	19%	1%	1%	92%	37.6 nM	96%	3900 nM				Metabolite_Notdetected
CN(C1=CC(=O)C(=O)c2ccccc21)c1ccccc1	90 nM	33%	3%	8%	77%	32.1 nM	99%	12800 nM				Metabolite_Notdetected
O=C1C=C(Nc2ccc(Br)cc2)c2ccccc2C1=O		12%	16%						26%			
Cc1ccc(NC2=CC(=O)C(=O)c3ccccc32)cc1		15%	17%						44%			
O=C1C=C(Oc2ccc(Br)cc2)c2ccccc2C1=O	14.3 nM		26%	47%								
O=C1C=C(Oc2ccccc2)c2ccccc2C1=O	23.8 nM		11%	19%								Metabolite_Notdetected
COc1ccc(NC2=CC(=O)C(=O)c3ccccc32)cc1		12%	5%						26%			
CN(C1=CC(=O)C(=O)c2ccccc21)c1ccc(Cl)cc1	19.2 nM	30%	4%	5%	91%	12.9 nM						
O=C1C=C(Oc2ccc(I)cc2)c2ccccc2C1=O	4.7 nM		25%									
COc1ccc(N(C)C2=CC(=O)C(=O)c3ccccc32)cc1	81.6 nM	7%	1%	6%	77%	17.7 nM						
O=C1C=C(Nc2ccccc2)c2ccccc2C1=O		12%	5%						30%			Metabolite_Detected
O=C1C=C(Oc2ccc(F)cc2)c2ccccc2C1=O	45.3 nM		22%	25%								Metabolite_Notdetected
CC1(C)CCC2=C(O1)c1ccccc1C(=O)C2=O [LAPACHONE]	1220 nM		10%	12%								
COc1ccc(OC2=CC(=O)C(=O)c3ccccc32)cc1	17.8 nM		18%	14%								
Cc1ccc(OC2=CC(=O)C(=O)c3ccccc32)cc1	4.44 nM		8%	13%								
O=C1C=C(Nc2ccc(I)cc2)c2ccccc2C1=O		10%	16%						41%			
CN(C1=CC(=O)C(=O)c2ccccc21)c1ccc(Br)cc1	16.1 nM		12%	19%	89%	17.2 nM				1840 nM	4 to 11	
